# Measurements collected from several papers.
# Lines come from different studies, so protocols differ.
# FAAH: Fatty-acid amide hydrolase 1 (FAAH, Homo sapiens, UniProt O00519)
# BDKRB1: B1 bradykinin receptor (BDKRB1, Homo sapiens, UniProt P46663)
SMILES,target,assay,conditions,inhibition
O=C(Nc1cccnn1)N1CCN([C@@H]2CCOc3cc(C(F)(F)F)ccc32)CC1,"Gastrin/cholecystokinin type B receptor (CCKBR, Homo sapiens, UniProt P32239)",cell-free assay,20 µM,-15%
COc1ccc(N(C)C(=O)Oc2nsnc2N2CCCCC2)cc1,FAAH,"enzyme activity, inhibitor","10 µM, cell membranes",17%
c1ccc(C(NCCNC(c2ccccc2)c2ccccc2)c2ccccc2)cc1,BDKRB1,cell-free assay,10 µM,-4%
C#Cc1n[nH]c2c(-c3cn([C@@H](C)c4ccccn4)c(=O)[nH]c3=O)cc(F)cc12,"Receptor-type tyrosine-protein kinase FLT3 (FLT3, Homo sapiens, UniProt P36888)","enzyme activity, inhibitor",0.1 µM,6.2%
CN(C(=O)Oc1nsnc1N1CCOCC1)C1CCCCCCC1,FAAH,"enzyme activity, inhibitor","10 µM, cell membranes",18%
COCc1c(-c2cc3cc(C)cc(OC)c3s2)c2c(N)ncnn2c1CN1CCNC(=O)C1,"Prostaglandin G/H synthase 1 (PTGS1, Homo sapiens, UniProt P23219)","enzyme activity, inhibitor",10 µM,-15%
COc1ccc(S(=O)(=O)N(CC(=O)NO)CC(C)C)cc1,"Stromelysin-1 (MMP3, Homo sapiens, UniProt P08254)","enzyme activity, inhibitor",0.1 µM,80%
C[C@H](C(=O)N[C@H]1COc2ccccc2[C@@H]1S(C)(=O)=O)c1ccc(F)cc1,BDKRB1,cell-free assay,10 µM,7%
